# Screening results as filed in PubChem BioAssay.
# This is one part of a sample in which hits are shown more often than they occur.
# INS-1E ATP HTS: rescue of cytokine-induced death in INS-1E beta cells; INS-1E cytokine-induced death, ATP luminescence, 48 h; normalised: neutral wells 0, positive control 100; protection from cytokine-induced ATP loss, % at 10 µM; hit rate 0.1% among 20,000;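 active means mean replicate protection from cytokine-induced ATP loss at least 50% and at least 75% of replicates each reaching 50%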
#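 assay system = INS-1E rat insulinoma cells | amount = 8000 cells per well | medium = phenol-red-free RPMI with 5% fetal bovine serum | doses = one compound concentration, pin transfer | timing = 48 h cytokine plus compound treatment, 10 min reagent incubation | also added = IL-1β, TNF-α and IFN-γ cytokine mix | signal = CellTiter-Glo luminescence measuring cellular ATP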
# A1 apoptosis 2: blocks A1, raising caspase activity; MEF A1-2A-BIM cells, caspase-Glo luminescence, 3 h; percent of clofoctol response, DMSO zero; caspase activation, % (concentration not given with the values); 24,000 tested, under 10 active; AID 2465; in the data active means caspase activation above about 5.9%
#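 Material: mouse embryonic fibroblasts co-expressing A1 and BIM (A1-2A-BIM), primed for A1 dependence / Quantity: 2500 cells/well / Buffer or medium: RPMI-1640 growth medium with 10% FBS / Doses: 50 nL compound per well, pinned / Schedule: 3 h compound exposure at 37 °C / Signal: Caspase-Glo luminescence (DEVD substrate) / Measure: Caspase-3/7 activation, seen as rise in luminescence signal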
# T cruzi intra: intracellular Trypanosoma cruzi inhibition; intracellular Trypanosoma cruzi in host cells, plate reader; activity score (inhibition), % at 5.01 µM; hit rate 4.9% among 22,000; AID 651903; in the data active means activity score above about 55%;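 further: parasites and compound incubated about four days before reading; 0% = median of neutral control wells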
# Active calls of the source: *; / = no result given.
SMILES,INS-1E ATP HTS,A1 apoptosis 2,T cruzi intra
COCCOC(=O)N1C(=O)[C@@]2(c3cc(C#CC4=CCCCC4)ccc31)[C@H](C(=O)N1CCN(c3ncccn3)CC1)[C@H]1C(=O)O[C@H](c3ccccc3)[C@H](c3ccccc3)N1[C@@H]2c1ccc(O)cc1,/,0,/
C[C@@H]1CN([C@@H](C)CO)C(=O)c2cc(NC(=O)CCCN(C)C)ccc2O[C@H]1CN(C)Cc1ccc(C(F)(F)F)cc1,5,/,-18
C[C@H]1CN([C@@H](C)CO)C(=O)Cc2cc(NS(C)(=O)=O)ccc2O[C@@H]1CN(C)Cc1ccc(Cl)c(Cl)c1,3,1,64*
COc1ccc(S(=O)(=O)N(C)C[C@H]2Oc3ccc(NC(=O)Nc4cccc5ccccc45)cc3C(=O)N([C@@H](C)CO)C[C@H]2C)cc1,-9,/,62*
COc1ccc(CN(C)C[C@@H]2Oc3ccc(NS(=O)(=O)c4ccc(C)cc4)cc3CC(=O)N([C@@H](C)CO)C[C@@H]2C)cc1,-1,0,46
C[C@@H]1CCCCO[C@@H](CN(C)Cc2ccc3c(c2)OCO3)[C@@H](C)CN([C@H](C)CO)C(=O)c2cc(NC(=O)CCCN(C)C)ccc2O1,2,2,-4
NC(=O)COc1ccccc1/C=N/NC(=O)CCCCC(=O)NO,5,0,-17
COC(=O)[C@]1(Cc2ccccc2N=[N+]=[N-])N=C(c2ccc(OCCCO)cc2)O[C@@H]1c1ccccc1N=[N+]=[N-],/,0,/
Cc1ccc(S(=O)(=O)Nc2ccc3c(c2)CC(=O)N([C@H](C)CO)C[C@@H](C)[C@H](CN(C)Cc2ccccc2)O3)cc1,0,/,67*
C[C@@H]1CN([C@H](C)CO)C(=O)c2cccc(NC(=O)c3cnccn3)c2O[C@@H]1CN(C)S(=O)(=O)c1cccs1,-4,/,6
C[C@H]1CN([C@@H](C)CO)C(=O)c2cc(NC(=O)Nc3cccc4ccccc34)ccc2O[C@H]1CN(C)Cc1ccccc1,-5,1,-16
C[C@@H]1CN([C@H](C)CO)C(=O)c2cccc(NC(=O)Nc3ccc(F)cc3)c2O[C@H]1CN(C)Cc1ccc(-c2ccccc2)cc1,0,0,-13
C[C@@H]1CN([C@H](C)CO)C(=O)Cc2cc(NC(=O)C3CC3)ccc2O[C@H]1CN(C)Cc1ccc(C(=O)Nc2ccccc2N)cc1,-2,/,19
C[C@H](CO)N1C[C@H](C)[C@H](CN(C)Cc2ccccc2)Oc2ccc(NC(=O)Nc3ccc(C(F)(F)F)cc3)cc2CC1=O,-5,/,66*
C[C@H](CO)N1C[C@H](C)[C@H](CN(C)S(=O)(=O)c2cccs2)Oc2ncc(C#Cc3ccccc3)cc2C1=O,/,1,73*
C=CCNC(=O)[C@@H]1[C@H]2C(=O)O[C@H](c3ccccc3)[C@H](c3ccccc3)N2[C@H](c2ccc(OCCO)cc2)[C@@]12C(=O)Nc1ccccc12,/,-1,/
O=C1O[C@@H](c2ccccc2)[C@@H](c2ccccc2)N2[C@@H](c3ccc(OCCO)cc3)[C@]3(C(=O)Nc4ccccc43)[C@@H](C(=O)N3CCCCCCC3)[C@H]12,/,0,/
CC(C)NC(=O)Nc1cccc2c1O[C@@H](CN(C)Cc1ccc(C(=O)Nc3ccccc3N)cc1)[C@@H](C)CN([C@H](C)CO)C2=O,-14,-2,31
C[C@@H]1CN([C@H](C)CO)C(=O)c2cc(NC(=O)Nc3cccc4ccccc34)ccc2O[C@@H]1CN(C)Cc1ccc(C(F)(F)F)cc1,-11,0,75*
Cc1ccsc1/C=N\NC(=O)CCCCCC(=O)NO,118*,/,3
C[C@@H]1CCCCO[C@H](CN(C)S(=O)(=O)c2ccc(Cl)cc2)[C@@H](C)CN([C@H](C)CO)C(=O)c2cc(NC(=O)Nc3ccc(C(F)(F)F)cc3)ccc2O1,-53,1,71*
C[C@H]1CN([C@@H](C)CO)C(=O)Cc2cc(NC(=O)CCC(F)(F)F)ccc2O[C@@H]1CN(C)Cc1ccc(Oc2ccccc2)cc1,-11,-1,59*
O=C(NO)c1cccc(C(=O)N/N=C/c2ccncc2Br)c1,-12,-5,-6
C[C@H]1CN([C@@H](C)CO)C(=O)c2cc(NS(=O)(=O)c3ccc(Cl)cc3)ccc2O[C@@H]1CN(C)Cc1ccc(C(F)(F)F)cc1,-23,-1,58*
O=C(Cc1ccccc1)OC(C(=O)NCc1ccccc1)c1ccco1 (stereo not given),/,-1,/
C[C@@H]1CN([C@H](C)CO)C(=O)c2cc(NS(=O)(=O)c3ccc(Cl)cc3)ccc2O[C@H]1CN(C)Cc1ccc(C(F)(F)F)cc1,-32,1,47
O=C(N/N=C/c1cc(O)ccc1O)c1ccccc1O,-126,/,18
C=CCNC(=O)[C@H]1[C@@H]2C(=O)O[C@@H](c3ccccc3)[C@@H](c3ccccc3)N2[C@@H](c2ccc(OCCO)cc2)[C@]12C(=O)N(C(=O)OCCOC)c1ccc(C#CCC(C(=O)OC)C(=O)OC)cc12,/,1,/
